Data: ChEMBL document CHEMBL5303300, “EUbOPEN Chemogenomics Library - Multiplex” (2023)
Where “and” joins values, the source holds several entries; their conditions need not be identical. Identical values can stand only once.

Experiments:
Format in all cases: toxicity, cell-based
Fibroblast = assay: Multiplex assay against human fibroblast; settings: number of replicates 2
Summary of the method: (§1)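 Live cells were stained at seeding with Hoechst33342, BioTracker Green Microtubule Cytoskeleton Dye, MitoTracker Red and Annexin V Alexa Fluor 680, then imaged on a CQ1 microscope at 37°C and 5% CO2 after compound addition. CellPathfinder machine-learning gating split cells into Hoechst high-intensity objects or normal cells. Normal cells were split into healthy, pyknosed or fragmented nuclei, and pyknosed cells into mitotic or apoptotic. Tubulin, mitochondrial-mass and membrane-permeability phenotypes are per cents of healthy-nucleus cells.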

HEK-293T = assay: Multiplex assay against HEK293T; settings: human, number of replicates 2; summary of the method: as §1
U2OS = assay: Multiplex assay against U2OS; settings: human, number of replicates 2; summary of the method: as §1
[1] = 12 h, 1 µM, compound concentration 1 uM
[2] = 12 h, 10 µM, compound concentration 10 uM
[3] = 24 h, 1 µM, compound concentration 1 uM
[4] = 24 h, 10 µM, compound concentration 10 uM
[5] = 48 h, 1 µM, compound concentration 1 uM
[6] = 48 h, 10 µM, compound concentration 10 uM

CS(=O)(=O)c1ccc(C(=O)Nc2cc(F)cc(COc3cc(F)c(Br)cc3CN3CC[C@H](O)C3)c2)c(Cl)c1.O=CO
Population Apoptotic (%) (Fibroblast; [1]): 46% and 47% | Population Fragmented Nuclei (%) (Fibroblast; [1]): 17% | Population Healthy Nuclei (%) (Fibroblast; [1]): 64% and 60% | Population Hoechst High Intensity Objects (%) (Fibroblast; [1]): 0% | Population Normal (%) (Fibroblast; [1]): 99% | Population Pyknosed Nuclei (%) (Fibroblast; [1]): 18% and 26% | Total Cell Count (Fibroblast; [1]): 269 and 200 | Population Apoptotic (%) (Fibroblast; [2]): 67% and 54% | Population Fragmented Nuclei (%) (Fibroblast; [2]): 20% and 17% | Population Hoechst High Intensity Objects (%) (Fibroblast; [2]): 0% | Population Normal (%) (Fibroblast; [2]): 100% | Population Pyknosed Nuclei (%) (Fibroblast; [2]): 49% and 35% | Total Cell Count (Fibroblast; [2]): 234 | Population Apoptotic (%) (Fibroblast; [3]): 56% and 57% | Population Fragmented Nuclei (%) (Fibroblast; [3]): 20% and 17% | Population Healthy Nuclei (%) (Fibroblast; [3]): 65% and 63% | Population Hoechst High Intensity Objects (%) (Fibroblast; [3]): 0% | Population Normal (%) (Fibroblast; [3]): 100% | Population Pyknosed Nuclei (%) (Fibroblast; [3]): 19% | Total Cell Count (Fibroblast; [3]): 284 and 204 | Population Apoptotic (%) (Fibroblast; [4]): 88% and 75% | Population Fragmented Nuclei (%) (Fibroblast; [4]): 11% | Population Healthy Nuclei (%) (Fibroblast; [4]): 42% and 51% | Population Hoechst High Intensity Objects (%) (Fibroblast; [4]): 0% | Population Normal (%) (Fibroblast; [4]): 99% and 100% | Population Pyknosed Nuclei (%) (Fibroblast; [4]): 44% and 36% | Total Cell Count (Fibroblast; [4]): 134 and 230 | Population Apoptotic (%) (Fibroblast; [5]): 74% and 71% | Population Fragmented Nuclei (%) (Fibroblast; [5]): 25% | Population Healthy Nuclei (%) (Fibroblast; [5]): 66% and 65% | Population Hoechst High Intensity Objects (%) (Fibroblast; [5]): 0% | Population Normal (%) (Fibroblast; [5]): 100% | Population Pyknosed Nuclei (%) (Fibroblast; [5]): 8% | Total Cell Count (Fibroblast; [5]): 319 and 223 | Population Apoptotic (%) (Fibroblast; [6]): 93% and 90% | Population Fragmented Nuclei (%) (Fibroblast; [6]): 18% and 10% | Population Healthy Nuclei (%) (Fibroblast; [6]): 22% and 39% | Population Hoechst High Intensity Objects (%) (Fibroblast; [6]): 0% | Population Normal (%) (Fibroblast; [6]): 100% and 98% | Population Pyknosed Nuclei (%) (Fibroblast; [6]): 58% and 50% | Total Cell Count (Fibroblast; [6]): 102 and 177 | Population Apoptotic (%) (HEK-293T; [1]): 74% and 64% | Population Healthy Nuclei (%) (HEK-293T; [1]): 75% and 74% | Population Normal (%) (HEK-293T; [1]): 90% | Population Pyknosed Nuclei (%) (HEK-293T; [1]): 18% and 22% | Total Cell Count (HEK-293T; [1]): 602 and 632 | Population Apoptotic (%) (HEK-293T; [2]): 73% and 77% | Population Healthy Nuclei (%) (HEK-293T; [2]): 78% | Population Normal (%) (HEK-293T; [2]): 93% and 88% | Total Cell Count (HEK-293T; [2]): 459 and 415 | Population Apoptotic (%) (HEK-293T; [3]): 64% and 68% | Population Healthy Nuclei (%) (HEK-293T; [3]): 79% and 75% | Population Normal (%) (HEK-293T; [3]): 92% and 89% | Total Cell Count (HEK-293T; [3]): 818 and 876 | Population Apoptotic (%) (HEK-293T; [4]): 72% and 81% | Population Healthy Nuclei (%) (HEK-293T; [4]): 76% | Population Normal (%) (HEK-293T; [4]): 92% and 86% | Total Cell Count (HEK-293T; [4]): 492 and 449 | Population Apoptotic (%) (HEK-293T; [5]): 52% and 51% | Population Healthy Nuclei (%) (HEK-293T; [5]): 76% and 82% | Population Normal (%) (HEK-293T; [5]): 92% and 91% | Population Pyknosed Nuclei (%) (HEK-293T; [5]): 3% and 4% | Total Cell Count (HEK-293T; [5]): 1931 and 1977 | Population Apoptotic (%) (HEK-293T; [6]): 75% and 74% | Population Healthy Nuclei (%) (HEK-293T; [6]): 68% | Population Normal (%) (HEK-293T; [6]): 83% | Population Pyknosed Nuclei (%) (HEK-293T; [6]): 18% | Total Cell Count (HEK-293T; [6]): 551 and 447 | Population Apoptotic (%) (U2OS; [1]): 33% and 58% | Population Fragmented Nuclei (%) (U2OS; [1]): 2% | Population Normal (%) (U2OS; [1]): 100% | Population Apoptotic (%) (U2OS; [2]): 60% and 54% | Population Normal (%) (U2OS; [2]): 100% | Population Apoptotic (%) (U2OS; [3]): 82% and 66% | Population Fragmented Nuclei (%) (U2OS; [3]): 2% and 3% | Population Normal (%) (U2OS; [3]): 100% and 96% | Population Apoptotic (%) (U2OS; [4]): 61% and 71% | Population Normal (%) (U2OS; [4]): 100% and 99% | Population Apoptotic (%) (U2OS; [5]): 63% and 88% | Population Fragmented Nuclei (%) (U2OS; [5]): 2% and 1% | Population Normal (%) (U2OS; [5]): 100% | Population Apoptotic (%) (U2OS; [6]): 94% and 89% | Population Normal (%) (U2OS; [6]): 98%
